The target of data set [1] is T1, Melanocortin receptor 4 (Homo sapiens, UniProt P32245). Briefly: Antagonist activity at MC4 receptor assessed as inhibition of alpha-MSH-stimulated cAMP production. The class given is functional.
In data set [2] the target is T1, Melanocortin receptor 4. Briefly: Displacement of [125]NDPMSH from human MC4 receptor expressed in HEK293 cells. It counts as cell-based.
Data set [3] concerns the target T1, Melanocortin receptor 4. Briefly: Agonist activity at MC4 receptor by cAMP assay. It counts as functional. A general note: Changes in cAMP serve as a functional read-out for many G protein-coupled receptors.
Data set [4] is described as follows: Half life in rat at 5 mg/kg, iv. The class given is ADME, organism-based. On the set-up: dose 5 mg/kg, route intravenous. As to conditions: in vivo. An outline of the steps:
(§1)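 Single intravenous injection at 5 mg/kg in rats. Clearance, volume of distribution and half-life are derived from plasma concentrations.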

Data set [5] in a line: Cmax in rat at 10 mg/kg, po. It counts as ADME, organism-based. On the set-up: dose 10 mg/kg, route oral. As to conditions: in vivo. An outline of the steps: (§2)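 Rats dosed orally at 10 mg/kg. Cmax and AUC are plasma values. Absolute bioavailability is referenced to a separate intravenous 5 mg/kg dose.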
The nature of data set [6]: Plasma clearance in rat at 5 mg/kg, iv. It counts as ADME, organism-based. On the set-up: dose 5 mg/kg, route intravenous. An outline of the steps:
as §1

Data set [7] can be described thus: Volume of distribution in rat at 5 mg/kg, iv. It counts as ADME, organism-based. On the set-up: dose 5 mg/kg, route intravenous. Particulars: in vivo. An outline of the steps: as §1
The nature of data set [8]: Absolute bioavailability in rat at 10 mg/kg, po. The class given is ADME, organism-based. As to conditions: in vivo. An outline of the steps:
as §2

For a further data set, the system named is Rattus norvegicus. Briefly: AUC in rat at 10 mg/kg, po. It counts as ADME, organism-based, Plasma. On the set-up: dose 10 mg/kg, route oral. Particulars: in vivo. An outline of the steps: as §2

T1 sequence (P32245 whole entry): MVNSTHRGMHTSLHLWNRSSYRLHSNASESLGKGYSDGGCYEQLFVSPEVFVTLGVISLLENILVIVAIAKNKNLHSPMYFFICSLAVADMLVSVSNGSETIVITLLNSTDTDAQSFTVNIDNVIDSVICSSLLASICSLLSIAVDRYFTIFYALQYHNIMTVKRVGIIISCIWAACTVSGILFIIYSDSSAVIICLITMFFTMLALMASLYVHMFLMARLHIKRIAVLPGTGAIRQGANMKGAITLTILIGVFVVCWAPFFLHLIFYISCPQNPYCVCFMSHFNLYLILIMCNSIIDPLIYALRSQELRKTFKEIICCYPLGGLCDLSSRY

Turning to `CC(C)C[C@H](N)c1cc(Cl)ccc1N1CCN(C(=O)[C@@H]2NCC[C@@H]2c2ccc(Cl)cc2Cl)CC1`, on Melanocortin receptor 4 [1], the IC50 (usually the concentration needed to halve the response being measured) was 1500 nM. Turning to `Cc1ccc(N2CCN(C(=O)[C@@H]3[C@H](c4ccc(Cl)cc4)CCN3C(=O)N(C)C)CC2)c([C@@H](N)C(C)C)c1`, the affinity at Melanocortin receptor 4 [2], expressed as Ki, was 190 nM. For `Cc1ccc(N2CCN(C(=O)[C@H]3[C@@H](c4ccc(Cl)cc4)CCN3C(=O)[C@H]3Cc4ccccc4CN3)CC2)c([C@@H](N)C(C)C)c1`, on Melanocortin receptor 4 [3], it took 3500 nM to reach a half-maximal effect (EC50) and the maximal response (Emax) (as a rule, the greatest response seen or fitted, relative to the assay's reference) was found to be 44%. Moreover, the Ki (usually a measure of affinity in units of concentration, obtained from inhibition or displacement) at Melanocortin receptor 4 [2] amounted to 1.1 nM. With `CC(C)C[C@H](N)c1cc(C(F)(F)F)ccc1N1CCN(C(=O)C2NCCC2c2ccc(Cl)cc2)CC1` (some centres undefined), the Ki on Melanocortin receptor 4 [2] was determined as 98 nM. In the case of `Cc1ccc(N2CCN(C(=O)[C@@H]3NCC[C@@H]3c3ccc(Cl)cc3)CC2)c([C@@H](N)C(C)C)c1`, on Melanocortin receptor 4 [1], the IC50 was determined as 310 nM. The Ki on Melanocortin receptor 4 [2] came out at 52 nM. For `COC(=O)N1CC[C@H](c2ccc(Cl)cc2)[C@@H]1C(=O)N1CCN(c2ccc(C)cc2[C@@H](N)C(C)C)CC1` (stereo in doubt; form 2), the inhibitory constant (Ki) on Melanocortin receptor 4 [2] was 18 nM. Turning to `CC(=O)N1CC[C@H](c2ccc(Cl)cc2)[C@H]1C(=O)N1CCN(c2ccc(C)cc2[C@@H](N)C(C)C)CC1`, at Melanocortin receptor 4 [2], the Ki came out at 78 nM. In the case of `CCOC(=O)N1CC[C@H](c2ccc(Cl)cc2)[C@@H]1C(=O)N1CCN(c2ccc(C)cc2[C@@H](N)C(C)C)CC1` (stereo in doubt; form 1), at Melanocortin receptor 4 [1], the IC50 turned out to be 640 nM. In addition, the inhibition constant Ki on Melanocortin receptor 4 [2] was 16 nM. On Melanocortin receptor 4 [2], `CC(=O)N1CC[C@H](c2ccc(F)cc2)[C@@H]1C(=O)N1CCN(c2ccc(C)cc2[C@@H](N)C(C)C)CC1` returned an inhibition constant Ki of 330 nM. `CC(=O)N1CC[C@@H](c2ccc(Cl)cc2)[C@@H]1C(=O)N1CCN(c2ccc(C)cc2[C@@H](N)C(C)C)CC1` registered an inhibition constant Ki on Melanocortin receptor 4 [2] of 180 nM. Take `Cc1ccc(N2CCN(C(=O)[C@H]3[C@@H](c4ccc(Cl)cc4)CCN3C(=O)OC(C)C)CC2)c([C@@H](N)C(C)C)c1`: the Ki on Melanocortin receptor 4 [2] was found to be 12 nM. The molecule `Cc1ccc(N2CCN(C(=O)[C@H]3[C@@H](c4ccc(Cl)cc4)CCN3C(=O)C(C)(C)C)CC2)c([C@@H](N)C(C)C)c1` had a Ki on Melanocortin receptor 4 [2] of 7.2 nM. The same measure, in the same setting: for `CC(=O)N1CC[C@H](c2ccc(C(F)(F)F)cc2)[C@@H]1C(=O)N1CCN(c2ccc(C)cc2[C@@H](N)C(C)C)CC1` the value was 54 nM; for `CC(C)C[C@H](N)c1cc(Cl)ccc1N1CCN(C(=O)C2NCCC2c2ccc(Cl)cc2)CC1` (some centres undefined), 96 nM. Same read-out and setting: to `Cc1ccc(N2CCN(C(=O)[C@@H]3[C@@H](c4ccc(Cl)cc4)CCN3C(=O)C3CCC3)CC2)c([C@@H](N)C(C)C)c1` belongs 55 nM. For `Cc1ccc(N2CCN(C(=O)[C@@H]3[C@@H](c4ccc(Cl)cc4)CCN3C(=O)[C@H]3Cc4ccccc4CN3)CC2)c([C@@H](N)C(C)C)c1`, on Melanocortin receptor 4 [3], the EC50 (usually the midpoint of the concentration-response curve) came out at 15000 nM and the Emax stood at 21%. In addition, affinity on Melanocortin receptor 4 [2] was put at a Ki of 92 nM. As to `Cc1ccc(N2CCN(C(=O)[C@H]3[C@@H](c4ccc(Cl)cc4)CCN3S(C)(=O)=O)CC2)c([C@@H](N)C(C)C)c1`, the inhibitory constant (Ki) on Melanocortin receptor 4 [2] was 40 nM. This counts as double-digit nanomolar. Same read-out and setting: for `CC(=O)N1CC[C@@H](c2ccc(Cl)cc2)[C@H]1C(=O)N1CCN(c2ccc(C)cc2[C@@H](N)C(C)C)CC1` the value was 120 nM. On Melanocortin receptor 4 [2], `COc1ccc([C@H]2CCN(C(C)=O)[C@H]2C(=O)N2CCN(c3ccc(C)cc3[C@@H](N)C(C)C)CC2)cc1` had a Ki of 45 nM. Same read-out and setting: to `CC(=O)N1CC[C@H](c2ccc(Cl)cc2)[C@@H]1C(=O)N1CCN(c2ccc(C)cc2[C@@H](N)C(C)C)CC1` (stereo in doubt; form 1) belongs 24 nM; to `CCOC(=O)N1CC[C@H](c2ccc(Cl)cc2)[C@@H]1C(=O)N1CCN(c2ccccc2[C@@H](N)C(C)C)CC1`, 94 nM.

For the molecule `CC(=O)N1CC[C@H](c2ccccc2)[C@@H]1C(=O)N1CCN(c2ccc(C)cc2[C@@H](N)C(C)C)CC1`, the Ki at Melanocortin receptor 4 [2] was found to be 1800 nM.

On to `CC(C)[C@H](N)c1cccc(F)c1N1CCN(C(=O)C2NCCC2c2ccc(Cl)cc2Cl)CC1` (some centres undefined), for which, on Melanocortin receptor 4 [2], the Ki turned out to be 560 nM. Consider `CC(C)[C@H](N)c1cccc(F)c1N1CCN(C(=O)[C@@H]2NCC[C@@H]2c2ccc(Cl)cc2)CC1`, for which, at Melanocortin receptor 4 [1], the IC50 stood at 960 nM. For `CC(C)C[C@H](N)c1cc(C(F)(F)F)ccc1N1CCN(C(=O)C2(Cc3ccc(Cl)cc3)COC(=O)N2)CC1` (some centres undefined), at Melanocortin receptor 4 [2], the Ki amounted to 550 nM. On the same count and under the same terms, to `Cc1ccc(N2CCN(C(=O)C3NCCC3c3ccc(Cl)cc3)CC2)c([C@@H](N)C(C)C)c1` (some centres undefined) belongs 56 nM; to `CCOC(=O)N1CC[C@@H](c2ccc(Cl)cc2)[C@H]1C(=O)N1CCN(c2ccc(C)cc2[C@@H](N)C(C)C)CC1`, 130 nM.

Molecule `Cc1ccc(N2CCN(C(=O)[C@@H]3[C@@H](c4ccc(Cl)cc4)CCN3C(=O)C(C)(C)C)CC2)c([C@@H](N)C(C)C)c1` registered a Ki at Melanocortin receptor 4 [2] of 79 nM. The same measure, in the same setting: for `CCOC(=O)N1CC[C@H](c2ccc(Cl)cc2)[C@@H]1C(=O)N1CCN(c2ccc(F)cc2[C@@H](N)C(C)C)CC1` the value was 74 nM. For `COC(=O)N1CC[C@@H](c2ccc(Cl)cc2)[C@H]1C(=O)N1CCN(c2ccc(C)cc2[C@@H](N)C(C)C)CC1`, on Melanocortin receptor 4 [2], the Ki is 53 nM. This Ki and that of the molecule before are within 1.5-fold of each other. In the case of `CC(C)[C@H](N)c1cccc(F)c1N1CCN(C(=O)C2NCCC2c2ccc(Cl)cc2)CC1` (some centres undefined), on Melanocortin receptor 4 [2], the affinity, expressed as Ki, was 110 nM. In turn, `CC(C)C[C@H](N)c1cc(Cl)ccc1N1CCN(C(=O)C2NCCC2c2ccc(Cl)cc2Cl)CC1` (some centres undefined) returned a Ki at Melanocortin receptor 4 [2] of 190 nM. The same measure, in the same setting: to `CCOC(=O)N1CC[C@H](c2ccc(Cl)cc2)[C@H]1C(=O)N1CCN(c2ccc(C)cc2[C@@H](N)C(C)C)CC1` belongs 42 nM. Take `Cc1ccc(N2CCN(C(=O)[C@H]3[C@@H](c4ccc(Cl)cc4)CCN3C(=O)N(C)C)CC2)c([C@@H](N)C(C)C)c1` (stereo in doubt; form 1): the IC50 at Melanocortin receptor 4 [1] was found to be 190 nM. Also, at Melanocortin receptor 4 [2], the Ki was 7.4 nM. With `CCC(=O)N1CC[C@H](c2ccc(Cl)cc2)[C@H]1C(=O)N1CCN(c2ccc(C)cc2[C@@H](N)C(C)C)CC1`, affinity at Melanocortin receptor 4 [2] was put at a Ki of 62 nM. This counts as double-digit nanomolar. The same measure, in the same setting: to `Cc1ccc(N2CCN(C(=O)[C@H]3[C@@H](c4ccc(Cl)cc4)CCN3C)CC2)c([C@@H](N)C(C)C)c1` belongs 160 nM.

Regarding `CC(=O)N1CC[C@H](c2ccc(Cl)cc2)[C@@H]1C(=O)N1CCN(c2ccc(C)cc2[C@@H](N)C(C)C)CC1` (stereo in doubt; form 2), the IC50 at Melanocortin receptor 4 [1] amounted to 520 nM. In addition, the Ki on Melanocortin receptor 4 [2] came out at 11 nM. `CCOC(=O)N1CC[C@H](c2ccc(Cl)cc2)[C@@H]1C(=O)N1CCN(c2ccc(Cl)cc2[C@@H](N)C(C)C)CC1`: the affinity on Melanocortin receptor 4 [2], expressed as Ki, was 18 nM. The same measure, in the same setting: to `CCCC(=O)N1CC[C@H](c2ccc(Cl)cc2)[C@H]1C(=O)N1CCN(c2ccc(C)cc2[C@@H](N)C(C)C)CC1` belongs 52 nM. Same read-out and setting: to `CCOC(=O)N1CC[C@H](c2ccc(Cl)cc2)[C@@H]1C(=O)N1CCN(c2ccc(C)cc2[C@@H](N)C(C)C)CC1` (stereo in doubt; form 2) belongs 11 nM; to `Cc1ccc(N2CCN(C(=O)[C@@H]3[C@@H](c4ccc(Cl)cc4)CCN3C(=O)OC(C)C)CC2)c([C@@H](N)C(C)C)c1`, 68 nM; to `Cc1ccc(N2CCN(C(=O)[C@H]3[C@@H](c4ccc(Cl)cc4)CCN3C(C)C)CC2)c([C@@H](N)C(C)C)c1`, 110 nM.

For `CC(=O)N1CC[C@H](c2ccc(C)cc2)[C@@H]1C(=O)N1CCN(c2ccc(C)cc2[C@@H](N)C(C)C)CC1`, the Ki on Melanocortin receptor 4 [2] stood at 97 nM. Take `COC(=O)N1CC[C@H](c2ccc(Cl)cc2)[C@@H]1C(=O)N1CCN(c2ccc(C)cc2[C@@H](N)C(C)C)CC1` (stereo in doubt; form 1): the IC50 at Melanocortin receptor 4 [1] is 720 nM. On Melanocortin receptor 4 [2], this molecule showed an inhibitory constant (Ki) of 17 nM. Molecule `CC(C)C[C@H](N)c1cc(C(F)(F)F)ccc1N1CCN(C(=O)C2NC(=O)CC2c2ccc(Cl)cc2)CC1` (some centres undefined) displayed a Ki on Melanocortin receptor 4 [2] of 340 nM. That is a sub-micromolar value.

As to `Cc1ccc(N2CCN(C(=O)[C@H]3[C@@H](c4ccc(Cl)cc4)CCN3C(=O)N(C)C)CC2)c([C@@H](N)C(C)C)c1` (stereo in doubt; form 2), the half-life (usually how long it takes for the measured level to halve) in data set [4] was 4.3 h. Further, the half-maximal inhibitory concentration (IC50) at Melanocortin receptor 4 [1] was 93 nM. The affinity at Melanocortin receptor 4 [2] corresponds to a Ki of 6.5 nM. Also, in data set [5], the peak level (Cmax) was 35 ng/mL. Further, the clearance (in general, the volume of plasma or blood freed of the substance per unit of time) in [6] is 20 mL/min/kg. Also, the Vd (as a rule, a proportionality between amount in the body and measured concentration, not a real space) in data set [7] came out at 17.2 L/kg. The bioavailability (in general, the share of a dose that reaches the circulation, judged against a reference dose that is usually intravenous) in data set [8] stood at 7.2%. Further, the AUC (usually the area under the concentration-time curve, a measure of exposure) in the data set with Rattus norvegicus turned out to be 533 ng·h/mL. For the molecule `COC(=O)N1CC[C@H](c2ccc(Cl)cc2)[C@H]1C(=O)N1CCN(c2ccc(C)cc2[C@@H](N)C(C)C)CC1`, the Ki on Melanocortin receptor 4 [2] was 59 nM.

Regarding `CC(C)C[C@H](N)c1cc(C(F)(F)F)ccc1N1CCN(C(=O)[C@@H]2NCC[C@@H]2c2ccc(Cl)cc2)CC1`, the IC50 at Melanocortin receptor 4 [1] is 2400 nM.

Values taken from ChEMBL document CHEMBL1141529, “Design and synthesis of 3-arylpyrrolidine-2-carboxamide derivatives as melanocortin-4 receptor ligands” (Bioorg Med Chem Lett, 2008).
